According to ChEMBL document CHEMBL2177098, “Synthesis and evaluation of novel ¹⁸F labeled 2-pyridinylbenzoxazole and 2-pyridinylbenzothiazole derivatives as ligands for positron emission tomography (PET) imaging of β-amyloid plaques” (J Med Chem, 2012):
pKi: −log10 of the molar value.

What was measured:
Brain = experiment: Ratio of drug uptake in brain at 2 mins to drug uptake in brain at 60 mins in CD1 mouse at 10 uCi, iv; type: ADME, organism-based; conditions: in vivo
In short: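 Normal male ICR mice (5 weeks, about 20 g) received the 18F-labelled tracer in saline, 370 KBq per 100 μL, by tail-vein injection. Five mice per time point were killed at 2, 10, 30 and 60 min. Organs were weighed and gamma-counted against diluted aliquots of the injected dose to give % dose/g. The ratio is brain uptake at 2 min over brain uptake at 60 min.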

[1] = Displacement of [125I]-IMPY from amyloid beta (1 to 42) fibrils after 2 hrs by gamma-counting analysis
In short: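 Competition binding with aggregated Aβ1-42 fibrils and [125I]IMPY (60000−100000 cpm/100 μL) in 0.05% BSA (1 mL total); inhibitors 10⁻⁴−10^−8.5 M in ethanol. Incubated 37 °C for 2 h, then GF/B vacuum filtration with PBS (0.02 M, pH 7.4) washes and γ counting. Three repeats; IC50 converted to Ki by Cheng−Prusoff.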

CNc1ccc(/C=C/c2ccc(OCCOCCOCC[18F])nc2)cc1 [FLORBETAPIR F 18]
Ratio (Brain): 3.9 | pKi [1]: 8.54
